The results in this text go back to ChEMBL document CHEMBL3351944 (J Nat Prod, 2014).

Data set [1] deals with MDCK. Nature of the data set: Apparent permeability from basolateral side to apical in MDCK cells expressing MDR1 at 10 uM after 60 mins by LC/MS analysis. It counts as ADME, cell-based, Canis lupus familiaris. Conditions: dog, 1 h.
Data set [2] has as its system MDCK. Nature of the data set: Apparent permeability from basolateral side to apical in verapamil pretreated MDCK cells expressing MDR1 at 10 uM after 60 mins by LC/MS analysis. It counts as ADME, cell-based, Canis lupus familiaris. Conditions: dog, 1 h.
Data set [3] has as its system MCF7. Nature of the data set: Antiproliferative activity against human MCF7 cells assessed as growth inhibition after 72 hrs by MTS/PMS assay. The class given is functional, cell-based. Conditions: MCF7, 72 h. In a few lines: (§1)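 MCF7 cells seeded at 2000/well and left to attach overnight. Six-point curves in duplicate over 100 nM–100 μM for test compounds and 1 nM–1 μM for geldanamycin, 1% DMSO final, 72 h at 37 °C. Growth read by MTS/PMS and normalized to 1% DMSO controls. At least two independent experiments; nonlinear regression gave IC50 and % inhibition.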

The test system of data set [4] is MCF7. Nature of the data set: Antiproliferative activity against human MCF7 cells assessed as growth inhibition after 72 hrs by MTS/PMS assay relative to DNSO-treated control. It counts as functional. In a few lines:
as §1

Data set [5] deals with T1, Kappa-type opioid receptor (Homo sapiens, UniProt P41145). Nature of the data set: Agonist activity at human kappa opioid receptor expressed CHO cells co-expressing Galphaq16 assessed as calcium mobilization by fluorescence assay. It counts as functional, cell-based. A digest of the protocol: (§2)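 CHO cells stably expressing KOP and Gαq16, grown overnight at 37 °C. Loaded with Calcium 5 dye in HBSS with 20 mM HEPES, 0.25% BSA, 1% DMSO, […], 1 h at 37 °C. Compounds added as 10× dilutions, top 10 μM. Fluorescence change over baseline recorded for 60 s. 10-point curves in duplicate, n = 2. Nonlinear regression gave EC50 and Emax.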
T1 sequence (P41145 whole entry): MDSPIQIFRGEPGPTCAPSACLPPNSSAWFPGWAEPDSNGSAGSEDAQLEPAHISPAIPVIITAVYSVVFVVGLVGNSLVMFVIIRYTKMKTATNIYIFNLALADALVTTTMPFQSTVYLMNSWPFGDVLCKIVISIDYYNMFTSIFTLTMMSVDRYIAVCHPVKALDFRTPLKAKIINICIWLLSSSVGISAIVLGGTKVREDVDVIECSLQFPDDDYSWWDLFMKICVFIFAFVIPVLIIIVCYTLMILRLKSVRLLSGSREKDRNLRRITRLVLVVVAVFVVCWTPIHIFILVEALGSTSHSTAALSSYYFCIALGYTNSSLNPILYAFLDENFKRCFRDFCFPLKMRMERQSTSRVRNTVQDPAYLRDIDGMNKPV

For data set [6], the target named is T1, Kappa-type opioid receptor. Nature of the data set: Agonist activity at human kappa opioid receptor expressed CHO cells co-expressing Galphaq16 assessed as calcium mobilization by fluorescence assay relative to (-)-U69593. It counts as functional, cell-based. A digest of the protocol: as §2
In general terms: A change in cytosolic calcium serves as a functional read-out for many receptors and channels.

Bounds are passed on as bounds.

What is called IC50 is the midpoint of a concentration-inhibition curve. As to `COC(=O)[C@@H]1C[C@H](OC(C)=O)C(=O)[C@H]2[C@@]1(C)CC[C@H]1C(=O)O[C@H](c3ccoc3)C[C@]21C` [SALVINORIN A], the permeability in the data set with MDCK [1] is reported as 21.2%; in the data set on MDCK [2], 54.2%. Further, the concentration for half-maximal inhibition (IC50) in the data set on MCF7 [3] is above 100 µM.
As for `Cn1c(=O)c2c(ncn2C)n(C)c1=O` [CAFFEINE], the results for the permeability in the data set on MDCK [1] and in the data set on MDCK [2] were 85.9% and 73%, respectively.
With `COC1=C2C[C@@H](C)C[C@H](OC)[C@H](O)[C@@H](C)/C=C(\C)[C@H](OC(N)=O)[C@@H](OC)/C=C\C=C(/C)C(=O)NC(=CC1=O)C2=O` [GELDANAMYCIN], in the data set with MCF7 [4], the “inhibition (INH)” value was determined as 81%. Further, in the data set on MCF7 [3], the IC50 amounted to 0.04 µM.
For orientation: EC50 means the midpoint of the concentration-response curve. In the case of `COC(=O)[C@@H]1C[C@H](OC(C)=O)C(=O)[C@H]2[C@@]1(C)CC[C@H]1C(=O)O[C@H](CC3=CC(=O)C(OC)=CC3=O)C[C@]21C`, the permeability in the data set with MDCK [1] stood at 9.7%; with MDCK [2] it was 38.4%. Also, the EC50 in data set [5] is above 10 µM. In addition, in the data set on MCF7 [4], the “inhibition (INH)” value worked out at 83%. Also, in the data set with MCF7 [3], the IC50 is 5.84 µM.
`O=C1C=CC(=O)C=C1` [BENZOQUINONE]: the “inhibition (INH)” value in the data set with MCF7 [4] is 85%. The IC50 with MCF7 [3] came out at 2.57 µM.
The term Emax denotes the greatest response seen or fitted, relative to the assay's reference. As for `COC(=O)[C@@H]1C[C@H](OC(C)=O)C(=O)[C@H]2[C@@]1(C)CC[C@H]1C(=O)O[C@H](CC3=CC(=O)C=CC3=O)C[C@]21C`, the concentration giving a half-maximal response (EC50) in data set [5] was 2.5 µM. For the same compound, the Emax in data set [6] came to 27%. Besides, in the data set with MCF7 [4], the “inhibition (INH)” value is 77%. The IC50 with MCF7 [3] was 6.54 µM.
Turning to `COC(=O)[C@@H]1C[C@H](OC(C)=O)C(=O)[C@H]2[C@@]1(C)CC[C@H]1C(=O)O[C@H](CC3=CC(=O)C(OC)=C(OC)C3=O)C[C@]21C`, the results for the permeability with MDCK [1] and in the data set with MDCK [2] were 5% and 47.2%, respectively. Moreover, the half-maximal effective concentration (EC50) in data set [5] is above 10 µM. For the same compound, the “inhibition (INH)” value with MCF7 [4] is listed as 86%. Besides, the half-maximal inhibitory concentration (IC50) in the data set on MCF7 [3] amounted to 2.7 µM.
As to `COc1cc2nc(N3CCN(C(=O)c4ccco4)CC3)nc(N)c2cc1OC` [PRAZOSIN], the permeability with MDCK [1] stood at 6.7%; in the data set on MDCK [2], 35.5%.
